Laboratory results: ChEMBL document CHEMBL4038284, “Synthesis of novel quinoline-based 4,5-dihydro-1H-pyrazoles as potential anticancer, antifungal, antibacterial and antiprotozoal agents” (Eur J Med Chem, 2017)
In brackets after ≈: the same amount, converted by molar mass.

Legend:
Staphylococcus aureus [1] = assay: Antibacterial activity against methicillin-resistant Staphylococcus aureus ATCC 43300 after 24 hrs by resazurin dye based microdilution assay; assay type: functional; conditions: ATCC 43300, 24 h
Method in brief: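 Broth microdilution in Mueller Hinton broth, inoculum 5 × 10^5 – 8 × 10^5. Compound stocks diluted in MHB with 5% DMSO and 0.1% Tween 80. Incubation 24 h at 35-37 °C. MIC is the lowest concentration with visible growth inhibition and/or by resazurin (1 mg/mL) read-out. Gentamicin as control. Run in duplicate, replicated at least three times.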

Klebsiella pneumoniae [2] = assay: Antibacterial activity against ESBL positive Klebsiella pneumoniae ATCC 700603 after 24 hrs by resazurin dye based microdilution assay; assay type: functional; conditions: Klebsiella pneumoniae, 700603, 24 h
Method in brief: (§1)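 MIC taken as the lowest concentration giving visible inhibition and/or by resazurin (1 mg/mL). Gentamicin was the control. Run in duplicate, repeated at least three times.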

Cryptococcus neoformans [3] = assay: Growth inhibition of Cryptococcus neoformans ATCC 32264 at 7.8 ug/ml incubated for 48 hrs under dark condition by broth microdilution method relative to control; assay type: functional; conditions: ATCC 32264, 48 h, read-out: GI
Method in brief: (§2)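 CLSI M27-A3 broth microdilution in RPMI-1640, DMSO ≤1%. Inoculum 1-5 × 10^3 CFU/mL. Incubated 48 h at 30 °C, dark. % inhibition = 100 − (OD405 test − sterility control)/(OD405 growth control − sterility control), with growth and sterility control wells. Triplicate.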

Pseudomonas aeruginosa = assay: Antibacterial activity against Pseudomonas aeruginosa ATCC 27853 after 24 hrs by resazurin dye based microdilution assay; assay type: functional; conditions: ATCC 27853, 24 h; method in brief: as §1
Candida albicans [4] = assay: Growth inhibition of Candida albicans ATCC 10231 at 7.8 ug/ml incubated for 48 hrs under dark condition by broth microdilution method relative to control; assay type: functional; conditions: ATCC 10231, 48 h, read-out: GI; method in brief: as §2
Candida albicans [5] = assay: Antifungal activity against Candida albicans ATCC 10231 incubated for 48 hrs under dark condition by broth microdilution method; assay type: functional; conditions: ATCC 10231, 48 h
Method in brief: (§3)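 CLSI M27-A3 broth microdilution in RPMI-1640, DMSO ≤1%, compounds at 250-0.98 µg/mL final. Inoculum 1-5 × 10^3 CFU/mL. Incubated 48 h at 30 °C in a moist dark chamber, read at OD405. MIC80 and MIC50 taken from % inhibition dose-response curves (mean ± SEM, triplicate). Amphotericin B was the positive control.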

Cryptococcus neoformans [6] = assay: Growth inhibition of Cryptococcus neoformans ATCC 32264 at 3.4 ug/ml incubated for 48 hrs under dark condition by broth microdilution method relative to control; assay type: functional; conditions: ATCC 32264, 48 h, read-out: GI
Candida albicans [7] = assay: Growth inhibition of Candida albicans ATCC 10231 at 3.4 ug/ml incubated for 48 hrs under dark condition by broth microdilution method relative to control; assay type: functional; conditions: ATCC 10231, 48 h, read-out: GI
Cryptococcus neoformans [8] = assay: Growth inhibition of Cryptococcus neoformans ATCC 32264 at 125 ug/ml incubated for 48 hrs under dark condition by broth microdilution method relative to control; assay type: functional; conditions: ATCC 32264, 48 h, read-out: GI; method in brief: as §2
Cryptococcus neoformans [9] = assay: Growth inhibition of Cryptococcus neoformans ATCC 32264 at 62.5 ug/ml incubated for 48 hrs under dark condition by broth microdilution method relative to control; assay type: functional; conditions: ATCC 32264, 48 h, read-out: GI; method in brief: as §2
Candida albicans [10] = assay: Growth inhibition of Candida albicans ATCC 10231 at 125 ug/ml incubated for 48 hrs under dark condition by broth microdilution method relative to control; assay type: functional; conditions: ATCC 10231, 48 h, read-out: GI; method in brief: as §2
Candida albicans [11] = assay: Growth inhibition of Candida albicans ATCC 10231 at 31.25 ug/ml incubated for 48 hrs under dark condition by broth microdilution method relative to control; assay type: functional; conditions: ATCC 10231, 48 h, read-out: GI; method in brief: as §2
Cryptococcus neoformans [12] = assay: Antifungal activity against Cryptococcus neoformans ATCC 32264 incubated for 48 hrs under dark condition by broth microdilution method; assay type: functional; conditions: ATCC 32264, 48 h; method in brief: as §3
Plasmodium falciparum = assay: Antiplasmodial activity against chloroquine-sensitive Plasmodium falciparum 3D7 assessed as reduction in parasitic LDH activity after 48 hrs by Malstat reagent based […] method; assay type: functional; conditions: 3D7, 48 h
Method in brief: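 Unsynchronized P. falciparum 3D7 at 0.5% parasitemia and 1% hematocrit in RPMI with 3% Albumax II. Exposed to 100, 25, 6.25 and 1.56 µg/mL for 48 h at 37 °C under 90% N2/5% CO2/5% O2. After three freeze-thaw cycles, LDH measured with Malstat and NBT/PES, 1 h in the dark, read at 650 nm. IC50 by Probit; triplicate, ≥2 experiments.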

Candida albicans [13] = assay: Growth inhibition of Candida albicans ATCC 10231 at 62.5 ug/ml incubated for 48 hrs under dark condition by broth microdilution method relative to control; assay type: functional; conditions: ATCC 10231, 48 h, read-out: GI; method in brief: as §2
Candida albicans [14] = assay: Growth inhibition of Candida albicans ATCC 10231 at 250 ug/ml incubated for 48 hrs under dark condition by broth microdilution method relative to control; assay type: functional; conditions: ATCC 10231, 48 h, read-out: GI; method in brief: as §2
Staphylococcus aureus [15] = assay: Antibacterial activity against vancomycin-intermediate Staphylococcus aureus after 24 hrs by resazurin dye based microdilution assay; assay type: functional; method in brief: as §1
Trypanosoma cruzi = assay: Antitrypanosomal activity against Trypanosoma cruzi Tulahuen intracellular amastigote harboring LacZ infected in human U937 cells after 72 hrs by CPRG/Nonidet reagent based spectrophotometric method; assay type: functional, cell-based; conditions: U-937, 72 h
Method in brief: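 U-937 cells at 2.5 × 10^5 cells/mL in RPMI-1640 with 10% serum and 0.1 µg/mL PMA were infected with β-galactosidase-transfected Tulahuen epimastigotes at 5 parasites per cell. Infected cells were exposed to 50, 12.5, 3.125 and 0.78 µg/mL for 72 h. CPRG (100 uM) and 0.1% Nonidet P-40 were added for 3 h, read at 570 nm. EC50 by Probit. Triplicate, at least two experiments; benznidazole as reference.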

Neisseria gonorrhoeae = assay: Antibacterial activity against beta lactamase positive Neisseria gonorrhoeae ATCC 31426 by oxidase test; assay type: functional
Method in brief: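 Agar dilution MIC on GC agar with 1% isovitalex containing increasing compound concentrations. Plates inoculated with about 1×10^4 CFU (5 µL). MIC is the lowest concentration that inhibited growth, with growth confirmed by oxidase test. Run in duplicate, repeated at least three times.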

Leishmania panamensis = assay: Antileshmanial activity against EpiR/GFP fused Leishmania panamensis MHOM/CO/87/UA140 intracellular amastigotes infected in human […] cells after 72 hrs by flow cytometric method; assay type: functional, cell-based; conditions: MHOM/CO/87/UA140, 72 h
Method in brief: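 PMA-treated U-937 cells (3 × 10^5 cells/mL) infected with stationary-phase GFP L. panamensis promastigotes (15:1), 3 h at 34 °C, then washed. After 24 h, compounds added at 50, 12.5, 3.125 and 0.78 µg/mL for 72 h at 37 °C. EC50 by Probit; triplicate, two experiments.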

Staphylococcus aureus [16] = assay: Antibacterial activity against methicillin-sensitive Staphylococcus aureus ATCC 25923 after 24 hrs by resazurin dye based microdilution assay; assay type: functional; conditions: ATCC 25923, 24 h; method in brief: as §1
Cryptococcus neoformans [17] = assay: Growth inhibition of Cryptococcus neoformans ATCC 32264 at 31.25 ug/ml incubated for 48 hrs under dark condition by broth microdilution method relative to control; assay type: functional; conditions: ATCC 32264, 48 h, read-out: GI; method in brief: as §2
Candida albicans [18] = assay: Growth inhibition of Candida albicans ATCC 10231 at 15.62 ug/ml incubated for 48 hrs under dark condition by broth microdilution method relative to control; assay type: functional; conditions: ATCC 10231, 48 h, read-out: GI; method in brief: as §2
Klebsiella pneumoniae [19] = assay: Antibacterial activity against carbapenemase positive Klebsiella pneumoniae BAA 1705 after 24 hrs by resazurin dye based microdilution assay; assay type: functional; conditions: BAA 1705, 24 h; method in brief: as §1
Cryptococcus neoformans [20] = assay: Growth inhibition of Cryptococcus neoformans ATCC 32264 at 15.62 ug/ml incubated for 48 hrs under dark condition by broth microdilution method relative to control; assay type: functional; conditions: ATCC 32264, 48 h, read-out: GI; method in brief: as §2
U-937 = assay: Cytotoxicity against human U937 cells after 72 hrs by MTT assay; assay type: cell-based; conditions: u-937, 72 h
Method in brief: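 Exponentially growing U-937 at 1 × 10^5 cells/mL in RPMI-1640 with 10% FBS were exposed to 200, 50, 12.5 and 3.125 µg/mL for 72 h at 37 °C, 5% CO2. MTT for 3 h, stopped with isopropanol/SDS, formazan read at 570 nm, blank-corrected. LC50 by Probit from % viability against untreated cells. Triplicate, at least two independent experiments.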

Cryptococcus neoformans [21] = assay: Growth inhibition of Cryptococcus neoformans ATCC 32264 at 250 ug/ml incubated for 48 hrs under dark condition by broth microdilution method relative to control; assay type: functional; conditions: ATCC 32264, 48 h, read-out: GI; method in brief: as §2
Escherichia coli = assay: Antibacterial activity against Escherichia coli ATCC 25922 after 24 hrs by resazurin dye based microdilution assay; assay type: functional; conditions: ATCC 25922, 24 h; method in brief: as §1

| Structure (SMILES) | MIC (Staphylococcus aureus [1]) [µg/mL] | MIC (Klebsiella pneumoniae [2]) [µg/mL] | inhibition of growth at 7.8 µg/mL (Cryptococcus neoformans [3]) [%] | MIC (Pseudomonas aeruginosa) [µg/mL] | inhibition of growth at 7.8 µg/mL (Candida albicans [4]) [%] | MIC50 (Candida albicans [5]) [µg/mL] | MIC80 (Candida albicans [5]) [µg/mL] | inhibition of growth at 3.4 µg/mL (Cryptococcus neoformans [6]) [%] | inhibition of growth at 3.4 µg/mL (Candida albicans [7]) [%] | inhibition of growth at 125 µg/mL (Cryptococcus neoformans [8]) [%] | inhibition of growth at 62.5 µg/mL (Cryptococcus neoformans [9]) [%] | inhibition of growth at 125 µg/mL (Candida albicans [10]) [%] | inhibition of growth at 31.25 µg/mL (Candida albicans [11]) [%] | MIC50 (Cryptococcus neoformans [12]) [µg/mL] | MIC80 (Cryptococcus neoformans [12]) [µg/mL] | EC50 (Plasmodium falciparum) [µg/mL] | inhibition of growth at 62.5 µg/mL (Candida albicans [13]) [%] | inhibition of growth at 250 µg/mL (Candida albicans [14]) [%] | MIC (Staphylococcus aureus [15]) [µg/mL] | EC50 (Trypanosoma cruzi) [µg/mL] | also measured |
| --- | --- | --- | --- | --- | --- | --- | --- | --- | --- | --- | --- | --- | --- | --- | --- | --- | --- | --- | --- | --- | --- |
| Clc1cc(Cl)cc(N2N=C(c3ccccc3)CC2c2cccc(Nc3ccnc4cc(Cl)ccc34)c2)c1 (stereo not given) | > 1000 | > 1000 | 0 | > 1000 | 0 | ≥ 250 | ≥ 250 | 0 | 0 | 3.29 | 3.07 | 2.17 | 0 | ≥ 250 | ≥ 250 | 12.5 (≈ 23.1 µM) | 0 | 11.2 | > 1000 | 32.6 (≈ 60 µM) | MIC (Neisseria gonorrhoeae): > 1000 µg/mL; EC50 (Leishmania panamensis): 17.8 µg/mL (≈ 32.8 µM); MIC (Staphylococcus aureus [16]): > 1000 µg/mL; inhibition of growth at 31.25 µg/mL (Cryptococcus neoformans [17]): 2.16%; inhibition of growth at 15.62 µg/mL (Candida albicans [18]): 0%; MIC (Klebsiella pneumoniae [19]): > 1000 µg/mL; inhibition of growth at 15.62 µg/mL (Cryptococcus neoformans [20]): 1.36%; LC50 (U-937): > 200 µg/mL; inhibition of growth at 250 µg/mL (Cryptococcus neoformans [21]): 7.5%; MIC (Escherichia coli): > 1000 µg/mL |
| O=CN1N=C(c2ccccc2)CC1c1cccc(Nc2ccnc3cc(Cl)ccc23)c1 (stereo not given) | > 1000 | > 1000 | 11.2 | > 1000 | 4.3 | ≥ 250 | ≥ 250 | 7.63 | 2.19 | 47.2 | 34.4 | 16.9 | 8.44 | 250 (≈ 586 µM) | ≥ 250 | 17.7 (≈ 41.4 µM) | 10.1 | 29.9 | > 1000 | > 0.6 | MIC (Neisseria gonorrhoeae): > 1000 µg/mL; EC50 (Leishmania panamensis): 1.72 µg/mL (≈ 4.03 µM); MIC (Staphylococcus aureus [16]): > 1000 µg/mL; inhibition of growth at 31.25 µg/mL (Cryptococcus neoformans [17]): 29.7%; inhibition of growth at 15.62 µg/mL (Candida albicans [18]): 4.31%; MIC (Klebsiella pneumoniae [19]): > 1000 µg/mL; inhibition of growth at 15.62 µg/mL (Cryptococcus neoformans [20]): 20.7%; LC50 (U-937): 1.3 µg/mL (≈ 3.05 µM); inhibition of growth at 250 µg/mL (Cryptococcus neoformans [21]): 54.1%; MIC (Escherichia coli): > 1000 µg/mL |
